The text below walks through data of publication PMC11436873 (Nature Communications, 2024).

Values after ≈ are worked out from the molar mass of the structure shown.

One data set relates to HCT-8 cells. Nature of the data set: host cell cytotoxicity, CellTiter AQueous. It is filed as cell-based, human. An outline of the steps:
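HCT-8 cells are grown in RPMI 1640 with 10% heat-inactivated FBS and penicillin/streptomycin at 37 °C, 5% CO2, used at passages 9–39. Confluent (>95%) monolayers get varying compound concentrations for 48 h. MTS reduction is read at 490 nm, blanked against trypsinised wells, and expressed as % viability versus DMSO. TC50 is curve-fitted; the selectivity index is the […].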

A short description of data set [1]: kinetic aqueous solubility.
Data set [2] deals with C. parvum. Nature of the data set: NOD SCID gamma mouse model of cryptosporidiosis, fecal parasite shedding by qPCR. It is filed as in vivo. Particulars: NSG mice. An outline of the steps: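 Male NSG mice aged 4–5 weeks are infected with C. parvum oocysts. Oral gavage starts 7 (or 14) days post-infection and runs 7 days. Dosing stock in DMSO is diluted into 1% HPMC (5% DMSO final, 100 μL per dose), with a paromomycin control. Fecal shedding per mg feces is measured by qPCR at treatment start, at treatment end and one week later. n = 4 mice per group, mean and SEM.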

The test system of the next data set is C. hominis Tu502 strain. Nature of the data set: C. hominis growth in HCT-8 cells, same method. Format: cell-based. Particulars: Cryptosporidium hominis, HCT-8, read-out: C. hominis EC50. An outline of the steps:
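TU502 oocysts, used within 1 month, excysted with 10 mM HCl (10 min, 37 °C) and then 2 mM sodium taurocholate in PBS (10 min, 16 °C). Material from 5500 oocysts/well was added to >95% confluent HCT-8 monolayers (passages 9–39, 37 °C, 5% CO2). Compound went in 3 h post-infection, with nitazoxanide as control. At 48 h, cells were fixed with paraformaldehyde and stained with fluorescein-Vicia villosa lectin plus Hoechst.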

For another data set, the system named is 47 human targets. As to the kind of experiment: Eurofins SafetyScan47 panel, whole panel. The settings on record: dose-response up to 30 μM.
In data set [3] the test system is C. parvum. As to the kind of experiment: Cryptosporidium rate-of-action assay in HCT-8 cells. Format: cell-based, Cryptosporidium parvum. Particulars: for parasite elimination in rate-of-action assay: nitazoxanide at EC90, highest tolerated concentration. An outline of the steps: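 HCT-8 monolayers (>90% confluent) are infected with C. parvum sporozoites excysted with 10 mM HCl and then 2 mM taurocholate. […] Cells are fixed, stained with V. villosa lectin and Hoechst, and counted by epifluorescence. Counts are normalised to host nuclei and DMSO wells, then fitted to one-phase exponential decay. Four wells per condition.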

A further data set addresses hERG potassium channel (Homo sapiens, UniProt Q12809). Nature of the data set: hERG [3H]-dofetilide competitive binding. The settings on record: probe [3H]-dofetilide.
The nature of data set [4]: NSG mouse weights and tolerability during efficacy testing. Format: in vivo, Mus musculus (NOD SCID gamma mice). The settings on record: 50 mpk twice daily, 7 days.
A further data set has as its system Cryptosporidium. The settings on record: cited from earlier work.
The next data set concerns human PDE-V. Particulars: read-out: IC50 for human PDE-V; cited from earlier work.
The subject of data set [5] is C. parvum CpPDE1 Val900Ala. Nature of the data set: HCT-8 cell growth assay, CRISPR CpPDE1 Val900Ala mutant parasite. Particulars: Cryptosporidium parvum, HCT-8, read-out: EC50, CpPDE1 V900A, HCT-8 cell growth assay. It is filed as cell-based.

Chain of hERG potassium channel (Q12809 whole entry): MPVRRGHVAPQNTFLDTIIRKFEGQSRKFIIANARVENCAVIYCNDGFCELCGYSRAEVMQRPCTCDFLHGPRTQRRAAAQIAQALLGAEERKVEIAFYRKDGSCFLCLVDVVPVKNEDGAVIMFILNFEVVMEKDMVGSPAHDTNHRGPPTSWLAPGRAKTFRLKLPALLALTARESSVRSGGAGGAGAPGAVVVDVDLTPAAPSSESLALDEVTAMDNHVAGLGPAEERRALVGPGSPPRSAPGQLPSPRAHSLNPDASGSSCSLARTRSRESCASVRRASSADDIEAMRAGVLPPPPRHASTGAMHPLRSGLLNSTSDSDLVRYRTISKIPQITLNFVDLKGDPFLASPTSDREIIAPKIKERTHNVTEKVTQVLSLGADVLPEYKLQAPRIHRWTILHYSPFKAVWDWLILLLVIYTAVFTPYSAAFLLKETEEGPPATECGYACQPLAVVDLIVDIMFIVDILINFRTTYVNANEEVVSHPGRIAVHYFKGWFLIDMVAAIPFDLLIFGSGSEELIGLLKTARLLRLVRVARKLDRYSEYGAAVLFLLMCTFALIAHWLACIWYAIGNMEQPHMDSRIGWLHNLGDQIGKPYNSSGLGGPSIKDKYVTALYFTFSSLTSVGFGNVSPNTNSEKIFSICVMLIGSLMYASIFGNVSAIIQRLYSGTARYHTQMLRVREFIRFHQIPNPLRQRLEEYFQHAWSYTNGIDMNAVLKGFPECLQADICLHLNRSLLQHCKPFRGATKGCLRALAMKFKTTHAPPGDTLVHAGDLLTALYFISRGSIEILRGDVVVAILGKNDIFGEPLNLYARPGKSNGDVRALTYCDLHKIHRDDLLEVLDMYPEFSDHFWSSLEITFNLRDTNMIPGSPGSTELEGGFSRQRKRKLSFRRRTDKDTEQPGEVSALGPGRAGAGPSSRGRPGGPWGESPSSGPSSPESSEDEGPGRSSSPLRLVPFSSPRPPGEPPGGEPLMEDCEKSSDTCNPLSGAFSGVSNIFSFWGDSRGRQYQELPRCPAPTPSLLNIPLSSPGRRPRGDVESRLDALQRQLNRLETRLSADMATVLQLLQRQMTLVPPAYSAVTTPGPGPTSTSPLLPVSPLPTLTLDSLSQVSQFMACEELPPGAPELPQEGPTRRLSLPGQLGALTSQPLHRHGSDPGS

Broadly, the kinetic solubility is the concentration staying in solution when a stock, usually in DMSO, is diluted into the medium. In turn, `COc1ccc(CNc2nc(-c3ccc(C(=O)O)cc3)nc3c2c2ccccc2n3C)cc1Cl` [PDEi4] registered a selectivity index in the data set on HCT-8 cells (HCT-8 TC50 vs C. parvum EC50) of 100. The compound further came in with a solubility (kinetic) at 2 h in data set [1] (PBS, pH 7.4, aqueous buffer, kinetic from dmso stock) of 21 µM (≈ 9.93 µg/mL). Besides, the “efficacy, 7-day dosing” value in the data set with C. parvum [2] (50 mpk twice daily oral) is on record as “no significant effect”.
The EC50 is the concentration giving half of the maximal effect. The inhibition is the drop in the measured response relative to a control, in per cent. Take `CCc1nn(C)c2nc(-c3ccc(C(=O)O)cc3)nc(NCc3ccc(F)cc3)c12` [PDEi5, 4-(3-ethyl-4-((4-fluorobenzyl)amino)-1-methyl-1H-pyrazolo[3,4-d]pyrimidin-6-yl)benzoic acid]: the “toxicity to the HCT-8 cell line” value in the data set with HCT-8 cells (100 μM, highest concentration tested) is on record as “non-toxic”. In addition, the EC50 in the data set on C. hominis Tu502 strain turned out to be 4.7 µM. In the data set on 47 human targets, the “SafetyScan47 EC50/IC50 for 45 of 47 targets” value is > 30 µM. The “time required for 99.9% parasite reduction” value in the data set on C. parvum [3] (in the absence of host immune help) is ~ 107 h. The compound also returned a kinetic solubility in data set [1] (aqueous solution, pH 7.4) of 200 µM (≈ 81.1 µg/mL). In addition, the inhibition at 10 µM at hERG potassium channel is -14.7%. In data set [4], the “fall of mean mouse weight in the final days of treatment” value was ~ 5%. Moreover, the “reduction of parasite shedding after 7 days of treatment” value with C. parvum [2] (50 mpk twice daily oral) is listed as ~ 99%. Moreover, the relapse after treatment result with C. parvum [2] (after 7-day dosing) is listed as “infection relapsed within a week of stopping treatment”.
On to `CC(=O)Oc1ccccc1C(=O)Nc1ncc([N+](=O)[O-])s1` [nitazoxanide], for which the “parasite elimination in rate-of-action assay” value with C. parvum [3] was “no nitazoxanide-dependent parasite elimination occurred”. Further, the “parasite elimination in rate-of-action assay” value in the data set on C. parvum [3] (listed as NTZ) is given as “No exponential decay curve could be fit”. For the same compound, in the data set on Cryptosporidium, the “effectiveness in AIDS patients” value is reported as “equivalent to a placebo” and the effectiveness in children is reported as ~ 56%.
Usually IC50 stands for the concentration that inhibits the measured activity by half. With `CCCc1nn(C)c2c(=O)[nH]c(-c3cc(S(=O)(=O)N4CCN(C)CC4)ccc3OCC)nc12` [sildenafil], the IC50 with human PDE-V was 0.0035 µM. Moreover, the EC50 in data set [5] was 14 µM.
